Data published in ChEMBL document CHEMBL1795235, “Quercetin diacylglycoside analogues showing dual inhibition of DNA gyrase and topoisomerase IV as novel antibacterial agents” (J Med Chem, 2011).
In brackets after ≈: the same amount, converted by molar mass.

Legend:
Staphylococcus aureus [1] = assay: Antibacterial activity against methicillin-resistant Staphylococcus aureus OM584 after 24 hrs by microdilution method; format: functional; details: OM584, 24 h
In short: (§1)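 Broth microdilution in Mueller-Hinton broth with 0.85% NaCl, inoculum about 10^5 CFU per 100 μL. Compounds were diluted in water from 25.6 mg/mL stocks to final 2-fold series of 0.062–128 μg/mL. Plates were incubated 24 h at 35 °C. MIC was the lowest concentration at which all triplicate wells were clear, from three independent determinations.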

Escherichia coli = assay: Antibacterial activity against Escherichia coli K-12 after 24 hrs by microdilution method; format: functional; details: K-12, 24 h
In short: (§2)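 Broth microdilution in Mueller-Hinton broth with 0.85% NaCl, inoculum about 10^5 CFU per 100 μL. Compounds diluted from 25.6 mg/mL stocks in water to 2-fold series, final 0.062–128 μg/mL. […] Three independent determinations.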

Streptococcus pneumoniae = assay: Antibacterial activity against Streptococcus pneumoniae R6 after 24 hrs by microdilution method; format: functional; details: R6, 24 h; in short: as §2
Staphylococcus aureus [2] = assay: Antibacterial activity against methicillin-resistant Staphylococcus aureus OM481 after 24 hrs by microdilution method; format: functional; details: OM481, 24 h; in short: as §1
Enterococcus [3] = assay: Antibacterial activity against vancomycin resistant Enterococcus NCTC 12201 after 24 hrs by microdilution method; format: functional; details: NCTC 12201, 24 h; in short: as §1
Staphylococcus aureus [4] = assay: Antibacterial activity against methicillin-susceptible Staphylococcus aureus 209P after 24 hrs by microdilution method; format: functional; in short: as §1
Pseudomonas aeruginosa = assay: Antibacterial activity against Pseudomonas aeruginosa PAO1 after 24 hrs by microdilution method; format: functional; details: PAO1, 24 h; in short: as §2
[5] = Inhibition of Escherichia coli DNA gyrase assessed as inhibition of pBR322 supercoiling by densitometry
In short: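 One unit of E. coli gyrase with 0.5 μg relaxed pBR322 DNA, 37 °C, 30 min. Stopped with sucrose/EDTA dye, run on 1.0% agarose in TAE. IC50 from densitometry via log-interpolation equation.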

Staphylococcus aureus [6] = assay: Antibacterial activity against methicillin-resistant Staphylococcus aureus COL after 24 hrs by microdilution method; format: functional; in short: as §1
Staphylococcus aureus [7] = assay: Antibacterial activity against vancomycin-intermediate Staphylococcus aureus Mu50 after 24 hrs by microdilution method; format: functional; details: Mu50, 24 h; in short: as §1
[8] = Inhibition of Staphylococcus aureus DNA Topoisomerase 4-mediated decatenation of kDNA after 30 mins by densitometry
In short: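 Purchased S. aureus topoIV, one unit with 200 ng kDNA, 37 °C, 30 min. Products resolved on 1.0% agarose in TAE. IC50 of decatenation from densitometry by interpolation equation, at least three determinations.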

Enterococcus [9] = assay: Antibacterial activity against vancomycin resistant Enterococcus FN-1 after 24 hrs by microdilution method; format: functional; details: FN-1, 24 h; in short: as §1
[10] = Inhibition of Escherichia coli DNA topoisomerase 4 subunit ParC/DNA topoisomerase 4 subunit ParE-mediated decatenation of kDNA by densitometry
In short: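 Purchased E. coli topoIV kit enzyme, one unit with 200 ng kDNA, 37 °C, 30 min. Buffer: 50 mM HEPES-KOH pH 7.6, 5 mM magnesium acetate, 100 mM potassium glutamate, 10 mM DTT, 1 mM ATP, 40% glycerol. Gel on 1.0% agarose in TAE. IC50 of decatenation from densitometry by interpolation equation, at least three determinations.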

Staphylococcus aureus [11] = assay: Antibacterial activity against methicillin-resistant Staphylococcus aureus N315 after 24 hrs by microdilution method; format: functional; details: N315, 24 h; in short: as §1

SMILES	MIC (Staphylococcus aureus [1]) [µg/mL]	MIC (Escherichia coli) [µg/mL]	MIC (Streptococcus pneumoniae) [µg/mL]	MIC (Staphylococcus aureus [2]) [µg/mL]	MIC (Enterococcus [3]) [µg/mL]	MIC (Staphylococcus aureus [4]) [µg/mL]	MIC (Pseudomonas aeruginosa) [µg/mL]	IC50 [5] [nM]	MIC (Staphylococcus aureus [6]) [µg/mL]	MIC (Staphylococcus aureus [7]) [µg/mL]	IC50 [8] [nM]	MIC (Enterococcus [9]) [µg/mL]	IC50 [10] [nM]	MIC (Staphylococcus aureus [11]) [µg/mL]
O=c1c(O[C@@H]2O[C@H](CO)[C@H](O)[C@H](O)[C@H]2O)c(-c2ccc(O)c(O)c2)oc2cc(O)cc(O)c12 [HYPEROSIDE]	> 128	16 (≈ 34.5 µM)	> 128	> 128	> 128	> 128	32 (≈ 68.9 µM)	100	> 128	> 128	70	> 128	3070	> 128
CC(=O)OC[C@H]1O[C@@H](Oc2c(-c3ccc(O)c(O)c3)oc3cc(O)cc(O)c3c2=O)[C@H](OC(C)=O)[C@@H](OC(C)=O)[C@H]1OC(C)=O	32 (≈ 50.6 µM)	> 128	64 (≈ 101 µM)	32 (≈ 50.6 µM)	32 (≈ 50.6 µM)	64 (≈ 101 µM)	> 128	–	128 (≈ 202 µM)	64 (≈ 101 µM)	–	32 (≈ 50.6 µM)	–	64 (≈ 101 µM)
CO[C@@H]1[C@@H](OC(N)=O)[C@@H](O)[C@H](Oc2ccc3c(O)c(NC(=O)c4ccc(O)c(CC=C(C)C)c4)c(=O)oc3c2C)OC1(C)C [NOVOBIOCIN]	0.25 (≈ 0.408 µM)	8 (≈ 13.1 µM)	0.25 (≈ 0.408 µM)	0.25 (≈ 0.408 µM)	2 (≈ 3.26 µM)	0.13 (≈ 0.212 µM)	8 (≈ 13.1 µM)	–	0.25 (≈ 0.408 µM)	8 (≈ 13.1 µM)	–	> 128	110	0.13 (≈ 0.212 µM)
Cc1ccc(CCC(=O)OC[C@H]2O[C@@H](Oc3c(-c4ccc(O)c(O)c4)oc4cc(O)cc(O)c4c3=O)[C@H](O)[C@@H](O)[C@H]2O)cc1	16 (≈ 26.2 µM)	> 128	32 (≈ 52.4 µM)	16 (≈ 26.2 µM)	32 (≈ 52.4 µM)	16 (≈ 26.2 µM)	> 128	1790	32 (≈ 52.4 µM)	16 (≈ 26.2 µM)	2570	32 (≈ 52.4 µM)	12000	16 (≈ 26.2 µM)
Cc1ccc(CCC(=O)OC[C@H]2O[C@@H](Oc3c(-c4ccc(O)c(O)c4)oc4cc(O)cc(O)c4c3=O)[C@H](OC(=O)CCc3ccc(C)cc3)[C@@H](O)[C@H]2O)cc1	0.25 (≈ 0.33 µM)	> 128	0.25 (≈ 0.33 µM)	0.25 (≈ 0.33 µM)	0.5 (≈ 0.661 µM)	0.25 (≈ 0.33 µM)	> 128	2090	1 (≈ 1.32 µM)	0.5 (≈ 0.661 µM)	1490	0.5 (≈ 0.661 µM)	9460	0.25 (≈ 0.33 µM)
O=C(CCCc1ccc(F)cc1)OC[C@H]1O[C@@H](Oc2c(-c3ccc(O)c(O)c3)oc3cc(O)cc(O)c3c2=O)[C@H](OC(=O)CCCc2ccc(F)cc2)[C@@H](O)[C@H]1O	2 (≈ 2.52 µM)	> 128	4 (≈ 5.05 µM)	2 (≈ 2.52 µM)	8 (≈ 10.1 µM)	4 (≈ 5.05 µM)	> 128	2980	16 (≈ 20.2 µM)	4 (≈ 5.05 µM)	2940	8 (≈ 10.1 µM)	10700	4 (≈ 5.05 µM)
O=c1c(O[C@@H]2O[C@H](CO)[C@H](O)[C@H](O)[C@H]2O)c(-c2ccc(O)c(O)c2)oc2cc(O[C@@H]3O[C@H](CO)[C@H](O)[C@H](O)[C@H]3O)cc(O)c12	> 128	32 (≈ 51.1 µM)	> 128	> 128	> 128	> 128	32 (≈ 51.1 µM)	260	> 128	> 128	200	> 128	5340	> 128
